# Experimental data as given in ChEMBL document CHEMBL1136556, “Synthesis and SAR of alpha-acylaminoketone ligands for control of gene expression” (2003).
# Columns and labels:
# Type in all cases: functional
# [1] = molecular target: T1, Ecdysone receptor (Bombyx mori) (UniProt P49881); assay: Agonist activity against Bombyx mori ecdysone receptor
# T1 sequence (whole entry): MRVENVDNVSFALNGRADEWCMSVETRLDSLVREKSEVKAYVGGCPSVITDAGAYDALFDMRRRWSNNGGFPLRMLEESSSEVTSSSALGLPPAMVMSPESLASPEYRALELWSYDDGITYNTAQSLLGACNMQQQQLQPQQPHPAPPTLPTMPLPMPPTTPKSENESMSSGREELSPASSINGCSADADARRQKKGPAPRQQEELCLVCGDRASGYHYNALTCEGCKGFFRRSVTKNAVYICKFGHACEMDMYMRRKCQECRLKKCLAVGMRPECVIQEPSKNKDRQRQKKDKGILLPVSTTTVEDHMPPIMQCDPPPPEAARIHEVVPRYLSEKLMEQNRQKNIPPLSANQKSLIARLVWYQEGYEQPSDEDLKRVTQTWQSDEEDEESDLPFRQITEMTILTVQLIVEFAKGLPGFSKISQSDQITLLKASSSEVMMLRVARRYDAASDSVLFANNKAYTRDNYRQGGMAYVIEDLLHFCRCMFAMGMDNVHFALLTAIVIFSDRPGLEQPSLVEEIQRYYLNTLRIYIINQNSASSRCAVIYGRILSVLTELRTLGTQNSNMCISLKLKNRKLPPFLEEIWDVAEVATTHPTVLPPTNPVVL
# Summary of the method: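 HEK-293 clone Z3 stably expressing Bombyx mori EcR with a β-galactosidase reporter under an ecdysone response element. Cells seeded at 2.5 × 10⁴ cells mL⁻¹ and held 24 h at 37 °C, 5% CO₂. Ligands from 10 mM DMSO stocks were diluted 100-fold in medium (final DMSO 0.03%). Luminescence read at 48 h; dose-response value is the dose giving 50% of maximal transactivation.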
# [2] = Ratio of max level of gene expression of compound to max level of gene expression with compound 1d
# Summary of the method: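 Dose-response assay in Z3 HEK-293 cells (Bombyx mori EcR, ecdysone response element–β-galactosidase reporter), 48 h ligand exposure, final DMSO 0.03%, bioluminescent read-out. Value is the compound's maximal reporter expression divided by the maximal expression given by the reference dibenzoylhydrazine ecdysone agonist.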
# HEK293 = assay: Dose response transactivation assay result expressed as dose affording 50% of max transactivation; conditions: Homo sapiens, read-out: LC50
# Summary of the method: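 HEK-293 clone Z3 engineered to express Bombyx mori EcR, with a β-galactosidase gene under an ecdysone response element. Cells seeded at 2.5 × 10⁴ cells mL⁻¹, grown 24 h at 37 °C in 5% CO₂, then dosed across a concentration series from 10 mM DMSO stocks. Final DMSO 0.03%. Bioluminescent β-gal readout at 48 h; value is dose giving 50% of maximum transactivation.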
Structure (SMILES),Fold induction [1],Rel Max FI [2],EC50 (transactivation) (HEK293) [µM]
COc1cccc(C(=O)NC2(C(=O)c3ccccc3)CCCC2)c1,2,,
Cc1ccccc1C(=O)NC(C)(C)C(=O)c1ccccc1,1,,
CCC(CC)(NC(=O)c1cccc(OC)c1C)C(=O)c1ccccc1OC,384,0.29,6.2
COc1cccc(C(=O)NC(C)(C(=O)c2ccccc2C)C(C)C)c1C (stereo unspecified),452,0.26,18
CCC(CC)(NC(=O)c1cccc(OC)c1C)C(=O)c1ccc(F)cc1,60,0.04,13.7
CCC(CC)(NC(=O)c1cccc(OC)c1C)C(=O)c1ccccc1,11,,
COc1cccc(C(=O)NC2(C(=O)c3ccc(F)cc3)CCCC2)c1C,218,0.14,15
CCC(CC)(NC(=O)c1cccc(OC)c1C)C(=O)c1ccc(C)cc1,8,,
COc1cccc(C(=O)NC2(C(=O)c3ccccc3C)CCCC2)c1C,30,,
COc1cccc(C(=O)NC2(C(=O)c3ccccc3)CCCC2)c1C,71,0.14,2.7
CCC(CC)(NC(=O)c1cccc(OC)c1C)C(=O)c1ccc(F)c(C)c1,223,0.07,10.4
CC(C)(NC(=O)c1ccccc1)C(=O)c1ccccc1,1,,
O=C(NC1(C(=O)c2ccccc2)CCCC1)c1ccc2c(c1)OCO2,1,,
COc1cccc(C(=O)NC(C)(C(=O)c2ccc(F)c(C)c2)C(C)C)c1C (stereo unspecified),,0.24,
CCC(CC)(NC(=O)c1cccc(OC)c1C)C(=O)c1cc(C)cc(C)c1,1000,0.6,4.5
COc1cccc(C(=O)NC(C)(C)C(=O)c2ccccc2)c1,1,,
COc1cccc(C(=O)NC2(C(=O)c3ccc(F)c(C)c3)CCCC2)c1C,487,0.43,3.5
COc1cccc(C(=O)NC(C)(C(=O)c2ccccc2)C(C)C)c1C (stereo unspecified),71,0.04,33.3
COc1cccc(C(=O)NC(C)(C(=O)c2cc(C)cc(C)c2)C(C)C)c1C (stereo unspecified),751,0.75,2.1

Structure (SMILES),Fold induction [1],Rel Max FI [2],EC50 (transactivation) (HEK293) [µM]
COc1cccc(C(=O)NC(C)(C)C(=O)c2ccccc2)c1C,2,,
COc1cccc(C(=O)C(C)(NC(=O)c2cccc(OC)c2C)C(C)C)c1 (stereo unspecified),35,0.12,25.5
COc1ccc(C(=O)C2(NC(=O)c3cccc(OC)c3C)CCCC2)cc1,5,,
COc1cccc(C(=O)NC2(C(=O)c3ccc(C)cc3)CCCC2)c1C,21,,
COc1cccc(C(=O)NC2(C(=O)c3cccc(C)c3)CCCC2)c1C,291,0.46,3.4
CCc1ccc(C(=O)NC(C)(C)C(=O)c2ccccc2)cc1,2,,
COc1cccc(C(=O)NC2(C(=O)c3cc(C)cc(C)c3)CCCC2)c1C,660,0.85,1.9
COc1ccccc1C(=O)C1(NC(=O)c2cccc(OC)c2C)CCCC1,1200,0.7,5.2
O=C(NC1(C(=O)c2ccccc2)CCCC1)c1ccccc1,2,,
COc1cccc(C(=O)NC(C)(C(=O)c2ccc(C)cc2)C(C)C)c1C (stereo unspecified),31,0.05,20
COc1cccc(C(=O)NC(C)(C(=O)c2cccc(C)c2)C(C)C)c1C (stereo unspecified),370,0.47,8.6
Cc1ccccc1C(=O)NC1(C(=O)c2ccccc2)CCCC1,2,,
CCC(CC)(NC(=O)c1cccc(OC)c1C)C(=O)c1cccc(C)c1,525,0.25,6.6
CCC(CC)(NC(=O)c1cccc(OC)c1C)C(=O)c1cccc(OC)c1,256,0.01,33.3
CCC(CC)(NC(=O)c1cccc(OC)c1C)C(=O)c1ccc(OC)cc1,4,,
CCC(CC)(NC(=O)c1cccc(OC)c1C)C(=O)c1ccccc1C,5,,
COc1ccccc1C(=O)C(C)(NC(=O)c1cccc(OC)c1C)C(C)C (stereo unspecified),599,0.2,15
COc1cccc(C(=O)C2(NC(=O)c3cccc(OC)c3C)CCCC2)c1,,0.12,
CC(C)(NC(=O)c1ccc2c(c1)OCO2)C(=O)c1ccccc1,1,,
